ERa SRC1 inh = ERα–SRC-1 coactivator interaction inhibitors, primary screen, biochemical, TR-FRET, ERα LBD, estradiol-bound; 1.7% of 86,000 active; AID 629, 2007; inhibition, % at 25.6 µM; TR-FRET ER-alpha LBD / SRC-1 peptide; Estrogen receptor (Homo sapiens), P03372; in the data active = inhibition above about 50%
Target sequence (P03372 whole entry, looked up, the tested form may be a part): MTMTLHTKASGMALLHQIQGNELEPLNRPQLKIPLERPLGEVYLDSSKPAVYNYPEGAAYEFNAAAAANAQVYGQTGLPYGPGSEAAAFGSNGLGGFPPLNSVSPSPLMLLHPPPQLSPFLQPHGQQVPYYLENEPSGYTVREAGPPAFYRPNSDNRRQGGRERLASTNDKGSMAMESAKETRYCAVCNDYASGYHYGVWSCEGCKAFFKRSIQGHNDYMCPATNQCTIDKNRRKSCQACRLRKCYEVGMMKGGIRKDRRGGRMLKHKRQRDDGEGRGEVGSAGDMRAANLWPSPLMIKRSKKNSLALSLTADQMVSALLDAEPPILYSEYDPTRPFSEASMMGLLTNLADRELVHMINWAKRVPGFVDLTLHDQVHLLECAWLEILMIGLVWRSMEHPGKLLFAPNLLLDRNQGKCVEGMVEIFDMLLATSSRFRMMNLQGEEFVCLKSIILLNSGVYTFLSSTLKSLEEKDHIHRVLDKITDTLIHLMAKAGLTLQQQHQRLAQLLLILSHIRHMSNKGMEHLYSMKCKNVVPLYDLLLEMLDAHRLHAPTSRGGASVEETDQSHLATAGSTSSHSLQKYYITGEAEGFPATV
HUVEC inhibit = inhibitors of HUVEC proliferation, primary screen, cell-based, 384-well; 1.1% of 86,000 active; viability, % at 10 µM (by protocol); AID 648, 2007; CellTiter-Glo luminescence, 72 h; stronger effect = lower value;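 active = viability at or below 30%; inactive = viability above 30%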
ERb coact inh = inhibitors of ERβ-SRC1 coactivator interaction, primary screen, biochemical, TR-FRET, ERβ LBD, SRC-1 peptide; TR-FRET ER-beta LBD / SRC1-Cy5 peptide binding; receptor agonist-loaded with 1 µM estradiol; inhibition, % at 25.6 µM; 1.3% of 86,000 active; AID 633, 2007;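 active = compounds whose percent inhibition of the receptor-coactivator binding signal exceeds about 50% in the single-dose screen, limit read from the data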
H69AR growth 86K = proliferation blockers of H69AR lung cancer cells, primary screen, cell-based, human, 86K library; H69AR lung tumor viability, ATP luminescence, 72 h; stronger effect = lower value; viability, % at 10 µM; 6% of 85,000 active;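 active = viability at or below 40%; inactive = viability above 40%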;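 note: multidrug resistant small cell line overexpressing MRP-1 efflux transporter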
ERa SRC1 pot = enhancers of ERα–SRC-1 coactivator binding, primary screen, biochemical, TR-FRET, ERα LBD, low estradiol; TR-FRET ERalpha-LBD/SRC-Cy5 coactivator binding, 2 h; 100 = basal binding, no effect; coactivator binding (% of control), % at 25.6 µM; 1.3% of 86,000 active; AID 639, 2007; in the data active = activity above about 200%;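 note: binding measured in presence of low estradiol as agonist stimulus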
Fibroblast inh = antiproliferative effect on LL 47 fibroblasts – human, LL 47 cells, CellTiter-Glo luminescence, primary screen; LL 47 human lung fibroblast viability, ATP luminescence; stronger effect = lower value; viability, % at 10 µM; 1.1% of 85,000 active; AID 719, 2007;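 active = viability at or below 50% in the single dose screen; inactive = viability above 50%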;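 note: compound exposure lasted 72 h before the ATP readout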
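Times – overnight cell rest, 72 h compound treatment at 37 °C · Test system – human lung fibroblast line LL 47, low passage · Amount – 1,150 cells in each well · Controls – cell-only wells, no compound · Doses – 0.1% DMSO in all compound wells · Measured by – CellTiter-Glo luminescence · Buffer or medium – IMEM plus 15% FBS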
Large screens that a line does not name were inactive; [ ] = remark or other dose. A selection: hits, their analogues and other compounds. The true share with any hit is near 9.2%.

CC[C@H](C)C(=O)O[C@H]1C[C@@H](C)C=C2C=C[C@H](C)[C@H](CC[C@@H]3C[C@@H](O)CC(=O)O3)[C@H]21	HUVEC inhibit 17, Fibroblast inh 46
COc1ccc(Cc2nnc(SCC(=O)c3ccc(OC)cc3)o2)cc1	none (no result: H69AR growth 86K)
CC1(c2cccs2)CC(c2cccs2)=C(C#N)C(=O)N1 (configuration not stated)	none
CCC1(C)OCC(Cn2c3ccccc3c3ccccc32)O1 (configuration not stated)	H69AR growth 86K 25
COc1cc(NC(=O)c2ccc3c(c2)OCO3)c2ncccc2c1	none
CCOC(=O)C1CCN(C(=O)c2cc(S(=O)(=O)N3CCOCC3)c(Cl)cc2Cl)CC1	none
CCOC(=O)SC1=N/C(=C\c2ccc(N(C)C)cc2)C(=O)S1	H69AR growth 86K 26.9
CCCOC(=O)CSC1=C(C#N)C(c2ccc3c(c2)OCO3)CC(=O)N1 (configuration not stated)	H69AR growth 86K 23
Cc1cc(C(=O)CSc2nnc(-c3ccco3)o2)c(C)n1CC1COc2ccccc2O1 (configuration not stated)	none
COc1ccccc1N/C(N)=N/c1nc(CSc2ccc(C)cc2)cc(=O)[nH]1	H69AR growth 86K 23, ERa SRC1 pot 258[fluorescence artefact?] (no result: Fibroblast inh)
c1ccc(-c2cccc(-c3ccccn3)n2)nc1	HUVEC inhibit 10.0, H69AR growth 86K 8.8, Fibroblast inh 29.1
COCCNS(=O)(=O)c1ccc2c(c1)C(=O)c1cc(S(=O)(=O)NCCOC)ccc1-2	ERb coact inh 55.0[fluorescence artefact?]
Cc1ccccc1-n1c(SCC(=O)c2cc(C)n(C)c2C)nnc1-c1ccncc1	none
CCC(CC)C(=O)NCCc1cc2cc(C)c(C)cc2[nH]c1=O	none
Cc1cc(C)cc(OC(=O)CCN2C(=O)c3ccccc3C2=O)c1	none
Cc1ccc(-c2cc(C(=O)NCCCn3ccnc3)c3cc(Br)ccc3n2)o1	ERa SRC1 inh 88[fluorescence artefact?]
N#CC1=C(N)Oc2n[nH]c(-c3cccs3)c2C1C1CCCCC1 (configuration not stated)	H69AR growth 86K 38
Cc1ccc(O)c(C(=O)c2cc(C#N)c(=O)n(CC3CCCO3)c2)c1 (configuration not stated)	none
CCOc1cccc(-c2nnc3sc(-c4ccc(C)cc4)nn23)c1	H69AR growth 86K 19
Cc1ccc(C)c(-n2nnnc2Sc2nnnn2-c2ccccc2)c1	HUVEC inhibit 15, H69AR growth 86K 2.3, Fibroblast inh 24
Cn1c(CCN2CCCCC2)nc2cc(NS(=O)(=O)c3ccc(F)cc3)ccc21	H69AR growth 86K 22
CCCC1CC(C)(c2csc(Nc3ccc(OCC)cc3)n2)OC1=O (configuration not stated)	none
COc1cccc(C(c2nnnn2Cc2ccccc2)N2CCN(C3CCCC3)CC2)c1OC (configuration not stated)	H69AR growth 86K 20
Cc1ccc(C)c(Cn2c(CN(C)Cc3ccccc3)nc3c2c(=O)n(C)c(=O)n3C)c1	none
O=C(C(c1ccccc1)c1ccccc1)N1CCN(Cc2ccc(Br)cc2)CC1	H69AR growth 86K 36
Clc1ccc2nc(C3CCN(Cc4nnnn4C4CCCCC4)CC3)[nH]c2c1	H69AR growth 86K 15
Cc1ccsc1C(=O)N1CC(=O)Nc2ccccc21	H69AR growth 86K 30
Cc1nn(-c2ccccc2)c(Cl)c1C(=O)N1CCN(c2ncnc3c2cnn3-c2ccccc2)CC1	HUVEC inhibit 2.7, H69AR growth 86K 34
COc1cccc(N2CCN(c3ncnc4c3[nH]c3ccc(F)cc34)CC2C)c1 (configuration not stated)	HUVEC inhibit 2.3, H69AR growth 86K 4.0, Fibroblast inh 1.9
O=C1Nc2cc3c(cc2Sc2ccccc21)OCCO3	ERa SRC1 pot 234[fluorescence artefact?]
O=C(NCc1ccc2c(c1)OCO2)c1cc2c(s1)CSC2	none
CCOc1ccc(S(=O)(=O)n2cnc3cc(C)c(C)cc32)cc1	none
Cc1c(N2C(=O)c3ccc(Br)cc3C2=O)c(=O)n(-c2ccccc2)n1C	none
O=c1c2nnn(Cc3ccccc3)c2ncn1-c1ccccc1	none
CN1C(=O)c2oc3ccc(Br)cc3c(=O)c2C1c1ccncc1 (configuration not stated)	none
CCSc1nnnn1-c1ccccc1	none
COc1ccc(-c2nnc(SCC#CCO)o2)cc1OC	H69AR growth 86K 31
C=CCn1c(SCc2c(C)noc2C)nc2cc(C(=O)O)ccc2c1=O	none

Compound activity (PubChem BioAssay)
